The nature of this data set: Toxicity liver stage against HepG2, at 10uM. Type of data set: cell-based. Also on record: test concentration 10 uM, cell line HepG2-A16-CD81EGFP. To be noted: human, HepG2-A16-CD81EGFP cells; read-out: INHIBITION
The essentials:
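Uninfected HepG2-A16-CD81EGFP cells, 3 × 10^3 per well, 1536-well, plated on prespotted compound at 10 μM final, parasite-free screening media added to match infected plates; puromycin 10 μM positive, DMSO 0.5% negative; run in parallel with 48 h PbLuc assay at 37 °C, 5% CO2; viability by CellTiter-Glo luminescence, normalized to controls.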

SMILES strings stand for the structures.

Consider `CC(O)(CCc1ccccc1)CNC(=O)c1ccc(F)cc1` (stereo unspecified), for which the cytotoxicity at 10 µM was -70.3%.

As for `O=S(=O)(CCSc1nccn1C1CC1)c1ccccc1`, the cytotoxicity at 10 µM was -4.63%. With `Cc1nnc(CN2CCCC2c2ccc(Cl)c(Cl)c2)o1` (stereo unspecified), the cytotoxicity at 10 µM is -1.7%.

Take `O=C(NCCn1ccc(-c2ccccn2)n1)C1CC1`: the cytotoxicity at 10 µM was found to be 7.49%. As to `Cc1cc(C(=O)N2CCC3(CC(=O)NC3=O)C2)c(-c2ccccc2)o1` (stereo unspecified), the cytotoxicity at 10 µM is -3.15%. In the case of `O=C1CO[C@H]2CN(S(=O)(=O)c3ccccc3)C[C@H]2N1CC1CCCCC1`, the cytotoxicity at 10 µM was determined as 3.36%. `COCCC(=O)N1C[C@@H](c2ccccc2F)[C@@]2(CCCC(=O)N2)C1`: the cytotoxicity at 10 µM was 0.55%. `Cc1ocnc1C(=O)N(C)[C@@H]1CC[C@@H](n2ccnc2C)[C@@H]1O`: the cytotoxicity at 10 µM is 0.642%.

Take `O=C(c1ccccn1)N1C[C@H]2CC[C@@H](C1)N(C(=O)Cc1cccs1)C2`: the cytotoxicity at 10 µM was -1.13%. Then `CNC(=O)c1cccc(CNC(C)c2ccc(F)cc2N(C)C)c1` (stereo unspecified), with 0.508%; and `CS(=O)(=O)CCC(=O)NC1(c2cccc(C(F)(F)F)c2)CCC1`, with -40.1%.

Consider `CCc1cccc(N2CCC(NC(=O)C3CCCO3)CC2)c1` (stereo unspecified), for which the cytotoxicity at 10 µM was -14.3%. Consider `CCCN(C(=O)c1ccncc1)c1nc2c(s1)CCc1c-2cnn1C`, for which the cytotoxicity at 10 µM is -14.6%. On to `O=C(O)c1c(-c2ccncc2)ncc2c1CCN(CC1CCOC1)C2` (stereo unspecified), for which the cytotoxicity at 10 µM is -100%.

With `N#Cc1cnn(C(=O)CCCOc2ccccc2Cl)c1N`, the cytotoxicity at 10 µM was -1.34%. For the compound `CCCNC(=O)CCNC1CSCCc2ccccc21` (stereo unspecified), the cytotoxicity at 10 µM is -0.421%. As for `COc1ccc(C(=O)NCC(=O)N(Cc2ccsc2)C2CC2)cc1OC`, the cytotoxicity at 10 µM worked out at 0.995%.

For the compound `CN(C)c1nc2sc(C(=O)N3CCNC(=O)CC3)cc2s1`, the cytotoxicity at 10 µM is -10.1%. Then `Cc1n[nH]c(C)c1CC(=O)N1CCC2(CC1)CN(C)CCN2C`, with 1.73%; and `CC(=O)Nc1ccc(-n2cncn2)c(F)c1`, with -11.3%; and `COCCCNC(=O)CN(C)C1CCCN(c2cccnn2)C1` (stereo unspecified), with -2.51%. Then `Cn1cccc1C(=O)N1CCc2ncnc(N3CCCC3)c2CC1`, with -1.31%. The result for `CC(=O)N1CC2(CCN(C(=O)C3CC3)CC2)c2cc(C)ccc21` reads 9.94%. As to `COCC(C)N(C)C(=O)c1ccc2nncn2c1` (stereo unspecified), the cytotoxicity at 10 µM is -1.37%. The result for `c1ccc2c(NCC3(N4CCOCC4)CCSC3)ncnc2c1` (stereo unspecified) reads 57%; that for `CCC1(CC)CC(=O)N(CC(O)c2ccc(F)cc2)C1=O` (stereo unspecified), -0.438%; that for `Cc1nc(S(=O)(=O)CCn2cccn2)n(CC2CCCO2)c1C` (stereo unspecified), -4.34%. Then `Cc1cncc(CN2CC[C@@](O)(CNC(=O)c3c[nH]cn3)[C@H](O)C2)c1`, with -1.68%.

In the case of `CCOc1ccc2c(c1)C=C(C(=O)NC(C)Cn1cccn1)CO2` (stereo unspecified), the cytotoxicity at 10 µM amounted to 6.95%. The result for `Cc1occc1CNC(=O)C1(C)CCCN1C(=O)c1ccccc1` (stereo unspecified) reads -9.34%. Regarding `O=C(c1cc(-c2ccco2)nc2c(Cl)cccc12)N1CC[C@H]2CNC[C@H]21`, the cytotoxicity at 10 µM was -3.29%. Take `CCc1nc(NC2CCCN(C(=O)c3cccs3)C2)c2cnn(C)c2n1` (stereo unspecified): the cytotoxicity at 10 µM was determined as 13.9%. As to `Cc1ccnc(NCc2cccc(OCCN3CCOCC3)c2)n1`, the cytotoxicity at 10 µM amounted to 2.5%. Then `Cc1cccc(C(C(=O)NCCn2cccc2)N(C)C)c1` (stereo unspecified), with -9.12%; and `Cc1cc(C)nc(N2CCC(C(=O)Nc3n[nH]c(C)n3)CC2)n1`, with 8.78%; and `COc1ccc2c(ccn2CCC(=O)Nc2ccc(C(N)=O)cc2)c1`, with 6.1%.

Take `COc1ccc2nnc(CCCC(=O)NCCC3=CCCCC3)n2n1`: the cytotoxicity at 10 µM stood at 2.73%.

Consider `CCn1cc(C(=O)NCc2cccnc2N(C)Cc2ccccc2)cn1`, for which the cytotoxicity at 10 µM worked out at 1.18%. Regarding `COc1cc(-c2cc(-c3ccn(C)c3)nc(N)c2C#N)cc(OC)c1O`, the cytotoxicity at 10 µM is -7.77%. On to `CCCn1ncc2c(C(=O)NC(C)Cn3cccn3)cc(C3CC3)nc21` (stereo unspecified), for which the cytotoxicity at 10 µM is -8.97%. Then `Cc1nc(C2CCCN(C(=O)c3cc(Cl)c[nH]3)C2)no1` (stereo unspecified), with -8.29%; and `O=C(c1ccc[nH]1)N1CCc2onc(COc3cccnc3)c2C1`, with -62.6%. The result for `O=C1CC(c2ccsc2)c2snc(C(=O)O)c2N1` (stereo unspecified) reads -0.772%. Then `O=c1cc(CN2CC[C@@]3(O)CCCC[C@H]3C2)c2cccc3c2n1CCC3`, with -0.948%.

Take `CC(Cn1cc(Br)cn1)C(=O)Nc1ccc(Cl)cn1` (stereo unspecified): the cytotoxicity at 10 µM came out at 34%. Turning to `CC[C@H](C)Nc1nccc(-c2cnc3sc(C)cn3c2=O)n1`, the cytotoxicity at 10 µM is -6.02%. For the compound `COc1ccc(OCCN(C)c2cc(C)nc(N)n2)cc1`, the cytotoxicity at 10 µM came to 49.5%. In the case of `CCOC(=O)CN1CCC2(CC1)CC(NC(=O)c1ccccn1)CO2` (stereo unspecified), the cytotoxicity at 10 µM came to 2.17%. For the compound `Cc1ccn(-c2ccccc2NCc2cscn2)n1`, the cytotoxicity at 10 µM stood at 13.2%. The result for `C[C@@H]1CN(c2ccc(Cl)cn2)C[C@]1(C)O` reads 4.38%. Then `CC(Cn1cccn1)NC(=O)Nc1ccc(N2CCCCC2)nc1` (stereo unspecified), with -4.39%; and `O=C(NCc1cccc(F)c1)NCC(O)c1cccc(F)c1` (stereo unspecified), with -7.58%; and `CCC(Nc1cccc(OC)c1)C(=O)NCc1ccc2[nH]c(=O)[nH]c2c1` (stereo unspecified), with 1.67%.

As to `CCc1n[nH]c(C2CN(C(=O)Cc3ccc(C)nc3)CCO2)n1` (stereo unspecified), the cytotoxicity at 10 µM worked out at 6.97%. In the case of `O=C1CSc2ccccc2N1CC(=O)N1CCCCC1c1nccs1` (stereo unspecified), the cytotoxicity at 10 µM is 14.4%. As to `COC(=O)c1ccc(C2CC(=O)Oc3cc(C)[nH]c(=O)c32)cc1` (stereo unspecified), the cytotoxicity at 10 µM was -3.86%. As to `COC(=O)C(CNC(=O)Nc1nncs1)Cc1ccc(O)cc1` (stereo unspecified), the cytotoxicity at 10 µM was 16.9%. Then `Cc1ccc([C@@H]2CN(C(=O)c3ccccc3C)C[C@H]2N(C)C)cc1`, with -8.29%; and `Cc1ccc(CNC(=O)Nc2nnc(C(C)C)s2)n1C`, with -10%; and `Cn1nccc1CCC(=O)N1CCOC(c2cnccn2)C1` (stereo unspecified), with -25.9%. Consider `CSCCC(=O)N1CCC(c2nnc(CN(C)CCO)n2C)CC1`, for which the cytotoxicity at 10 µM stood at 0.583%. In the case of `O=C(Cn1cccn1)NCC1CCCN(Cc2ccccc2)C1` (stereo unspecified), the cytotoxicity at 10 µM was -16.2%. Then `Cn1ccnc1C(NCc1csc(Br)c1)c1ccccc1` (stereo unspecified), with -0.12%; and `Cc1ccc(NC(=O)N2CCOC(C)(c3cnn(C)c3)C2)c(C)c1` (stereo unspecified), with 6.05%; and `CC(C)(C)c1nnc(CNc2c(F)cccc2-n2cccn2)o1`, with -8.25%. Consider `CCNc1nc(C)c(C(=O)N2CCC(C(O)Cc3ccccc3)CC2)s1` (stereo unspecified), for which the cytotoxicity at 10 µM came to 13.5%. With `CC(C)c1cc(CNC(=O)NCc2cccc(N3CC=CC3)c2)on1`, the cytotoxicity at 10 µM is 9.99%. Turning to `NCCSc1nccc(-c2cnc(C3CC3)nc2-c2ccco2)n1`, the cytotoxicity at 10 µM was -7.19%. In the case of `Cc1nc2cc(-c3nccn3C)nn2c(N2CCCC(O)C2)c1C` (stereo unspecified), the cytotoxicity at 10 µM stood at 2.92%. Then `CC(C)c1noc(CS(=O)(=O)CC(=O)NCC(F)(F)F)n1`, with 7.62%; and `CCCNC(=O)c1c(-n2cnnn2)sc2c1CCC2`, with 4.05%; and `COCC(=O)N1CCC[C@]2(C(=O)N(C)C)CN(c3ccccn3)C[C@@H]2C1`, with -10.1%.

As for `Fc1ccc(OCCCN2CC(n3cccn3)C2)cc1`, the cytotoxicity at 10 µM was 2.16%. The result for `Cc1cnn(CCNCc2ccc(OCc3csc(C)n3)cc2)c1` reads -6.32%; that for `Cn1cc(C(=O)N2CCCC2c2noc(C3CC3)n2)c2ccccc21` (stereo unspecified), -0.249%; that for `CN(C)c1ncnc2c1CCN(C(=O)c1sccc1S(N)(=O)=O)C2`, 0.192%. The result for `CCc1ncc2c(n1)CN(Cc1nnc(CC)o1)CC2` reads -8.8%; that for `OCCCN1CCc2onc(C(c3ccccc3)c3ccccc3)c2C1`, -5.51%.

For the compound `O=C(COc1ccc(Cl)cc1Cl)N1CCCSCC1CN1CCOCC1` (stereo unspecified), the cytotoxicity at 10 µM came to 4.09%. Then `Cc1ccc(S(=O)(=O)N(C)c2ccsc2C(=O)NCC(C)C)cc1`, with 10.6%; and `Cc1occc1CNC(=O)C1CCCN1C(=O)C1CC1` (stereo unspecified), with 7.98%; and `CCCc1cc(=O)n(CC(N)=O)c(-n2nc(C)cc2C)n1`, with 0.097%.

With `CCCOC1CCCN(C(=O)c2ccnnc2)C1` (stereo unspecified), the cytotoxicity at 10 µM was -20.6%. `COCCn1ccc2cc(C(=O)NC3CCOC(C)(C)C3)ccc21` (stereo unspecified): the cytotoxicity at 10 µM is -0.508%. Consider `Cc1cc(S(=O)(=O)N2CCCc3ccccc32)sc1C(=O)O`, for which the cytotoxicity at 10 µM is -13.5%. As for `Cc1cc(C)n2nc(CC(=O)N[C@H]3C[C@H]4CN(C)CCN4C3)nc2n1`, the cytotoxicity at 10 µM was -2.9%. Then `COc1cc(F)c(S(=O)(=O)Nc2cnc(O)cc2C)cc1OC`, with 5.66%; and `Cn1cc(C(=O)N2CCN(Cc3ccccn3)CC2)ccc1=O`, with 6.85%; and `CCN1C(=O)C2(CCN(CCN(C)C)CC2)c2ccccc21`, with -112%. Then `COc1ccc(C2CCCN2c2nnc(C)s2)c(OC)c1` (stereo unspecified), with 9.74%; and `c1ccc(-c2nc(CN3CCn4c(nnc4C4CC4)C3)cs2)cc1`, with -3.92%. Turning to `CCN1CCCC(c2c(-c3ccccc3)ncn2CC(N)=O)C1` (stereo unspecified), the cytotoxicity at 10 µM was -15.4%. Then `CCN(Cc1nc(C2CC2)no1)Cc1ccc(C#N)cc1F`, with 3.82%; and `COc1cc(CNC(=O)NCc2c(C)cc(C)[nH]c2=O)ccc1C`, with -11.5%. With `CC(C)c1nnc(CN2C(=O)OC[C@@H]2C(C)C)o1`, the cytotoxicity at 10 µM was 14.3%. `CC(=O)N(C)Cc1ccccc1NCc1c(C)cccc1C`: the cytotoxicity at 10 µM is -4.54%.
